Results: ChEMBL document CHEMBL5724801, “EUbOPEN Chemogenomics Library - Multiplex” (2024)
Values joined by “and” are separate entries in the source; they are usually repeats but may differ in a detail not shown here. Identical values can stand only once.

Columns and labels:
Fibroblast = assay: Multiplex assay against human fibroblast; format: toxicity, cell-based
Procedure, shortened: (§1)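 Imaging took place on a CQ1 microscope at 37°C and 5% CO2 once compound had been added to live cells stained at seeding with Hoechst33342, BioTracker Green Microtubule Cytoskeleton Dye, MitoTracker Red and Annexin V Alexa Fluor 680. CellPathfinder machine-learning gating classed cells as Hoechst high-intensity objects or normal cells, classed normal cells as having healthy, pyknosed or fragmented nuclei, and classed pyknosed cells as mitotic or apoptotic. Tubulin, mitochondrial-mass and membrane-permeability phenotypes are per cents of the healthy-nucleus cells.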

HEK-293T = assay: Multiplex assay against HEK293T; format: toxicity, cell-based; details: human; procedure, shortened: as §1
[1] = 12 h, 1 µM, compound concentration 1 uM
[2] = 12 h, 10 µM, compound concentration 10 uM
[3] = 24 h, 1 µM, compound concentration 1 uM
[4] = 24 h, 10 µM, compound concentration 10 uM
[5] = 48 h, 1 µM, compound concentration 1 uM
[6] = 48 h, 10 µM, compound concentration 10 uM

In the case of `CCc1cc2cc(NS(=O)(=O)c3ccc(C#N)cc3)ccc2n(CC)c1=O`, the “Population Apoptotic (%)” value (Fibroblast; [1]) is reported as 42%, the “Population Fragmented Nuclei (%)” value (Fibroblast; [1]) is reported as 16% and 27% and the “Population Healthy Nuclei (%)” value (Fibroblast; [1]) is reported as 64% and 40%. For the same compound, the “Population Hoechst High Intensity Objects (%)” value (Fibroblast; [1]) was 1% and 6%, the “Population Membrane Permeable-Phenotype (%)” value (Fibroblast; [1]) was 1% and 9% and the “Population Mitochondria Different-Phenotype (%)” value (Fibroblast; [1]) was 3% and 7%. For the same compound, the “Population Mitotic Cells (%)” value (Fibroblast; [1]) was 57%, the “Population Normal (%)” value (Fibroblast; [1]) was 98% and 93% and the “Population Pyknosed Nuclei (%)” value (Fibroblast; [1]) was 18% and 32%. The “Population Tubulin-Different-Phenotype (%)” value (Fibroblast; [1]) was 24% and 39%, the “Total Cell Count” value (Fibroblast; [1]) was 157 and 173 and the “Population Apoptotic (%)” value (Fibroblast; [2]) was 42% and 18%. The “Population Fragmented Nuclei (%)” value (Fibroblast; [2]) was 18% and 19%, the “Population Healthy Nuclei (%)” value (Fibroblast; [2]) was 54% and 43% and the “Population Hoechst High Intensity Objects (%)” value (Fibroblast; [2]) was 1% and 5%. The “Population Mitochondria Different-Phenotype (%)” value (Fibroblast; [2]) was 5% and 6%, the “Population Mitotic Cells (%)” value (Fibroblast; [2]) was 57% and 81% and the “Population Normal (%)” value (Fibroblast; [2]) was 98% and 94%. For the same compound, the “Population Pyknosed Nuclei (%)” value (Fibroblast; [2]) was 26% and 37%, the “Population Tubulin-Different-Phenotype (%)” value (Fibroblast; [2]) was 65% and 74% and the “Total Cell Count” value (Fibroblast; [2]) was 133 and 153. For the same compound, the “Population Apoptotic (%)” value (Fibroblast; [3]) was 53% and 43%, the “Population Fragmented Nuclei (%)” value (Fibroblast; [3]) was 19% and 26% and the “Population Healthy Nuclei (%)” value (Fibroblast; [3]) was 63% and 48%. The “Population Hoechst High Intensity Objects (%)” value (Fibroblast; [3]) was 5% and 6%, the “Population Membrane Permeable-Phenotype (%)” value (Fibroblast; [3]) was 1% and 9% and the “Population Mitochondria Different-Phenotype (%)” value (Fibroblast; [3]) was 4% and 8%. The “Population Mitotic Cells (%)” value (Fibroblast; [3]) was 46% and 56%, the “Population Normal (%)” value (Fibroblast; [3]) was 94% and 93% and the “Population Pyknosed Nuclei (%)” value (Fibroblast; [3]) was 17% and 25%. The “Population Tubulin-Different-Phenotype (%)” value (Fibroblast; [3]) was 26% and 51%, the “Total Cell Count” value (Fibroblast; [3]) was 157 and 164 and the “Population Apoptotic (%)” value (Fibroblast; [4]) was 50% and 32%. For the same compound, the “Population Fragmented Nuclei (%)” value (Fibroblast; [4]) was 19% and 22%, the “Population Healthy Nuclei (%)” value (Fibroblast; [4]) was 58% and 38% and the “Population Hoechst High Intensity Objects (%)” value (Fibroblast; [4]) was 2% and 9%. For the same compound, the “Population Membrane Permeable-Phenotype (%)” value (Fibroblast; [4]) was 1% and 6%, the “Population Mitochondria Different-Phenotype (%)” value (Fibroblast; [4]) was 6% and 12% and the “Population Mitotic Cells (%)” value (Fibroblast; [4]) was 50% and 67%. For the same compound, the “Population Normal (%)” value (Fibroblast; [4]) was 97% and 90%, the “Population Pyknosed Nuclei (%)” value (Fibroblast; [4]) was 22% and 39% and the “Population Tubulin-Different-Phenotype (%)” value (Fibroblast; [4]) was 59% and 72%. The “Total Cell Count” value (Fibroblast; [4]) was 130 and 145, the “Population Apoptotic (%)” value (Fibroblast; [5]) was 52% and 37% and the “Population Fragmented Nuclei (%)” value (Fibroblast; [5]) was 24% and 33%. The “Population Healthy Nuclei (%)” value (Fibroblast; [5]) was 59% and 50%, the “Population Hoechst High Intensity Objects (%)” value (Fibroblast; [5]) was 3% and 5% and the “Population Membrane Permeable-Phenotype (%)” value (Fibroblast; [5]) was 0% and 12%. The “Population Mitochondria Different-Phenotype (%)” value (Fibroblast; [5]) was 4% and 8%, the “Population Mitotic Cells (%)” value (Fibroblast; [5]) was 47% and 62% and the “Population Normal (%)” value (Fibroblast; [5]) was 96% and 94%. For the same compound, the “Population Pyknosed Nuclei (%)” value (Fibroblast; [5]) was 15% and 16%, the “Population Tubulin-Different-Phenotype (%)” value (Fibroblast; [5]) was 27% and 60% and the “Total Cell Count” value (Fibroblast; [5]) was 150 and 156. The “Population Apoptotic (%)” value (Fibroblast; [6]) was 60%, the “Population Fragmented Nuclei (%)” value (Fibroblast; [6]) was 17% and 30% and the “Population Healthy Nuclei (%)” value (Fibroblast; [6]) was 62% and 48%. For the same compound, the “Population Hoechst High Intensity Objects (%)” value (Fibroblast; [6]) was 1% and 7%, the “Population Mitochondria Different-Phenotype (%)” value (Fibroblast; [6]) was 12% and 7% and the “Population Mitotic Cells (%)” value (Fibroblast; [6]) was 40% and 39%. For the same compound, the “Population Normal (%)” value (Fibroblast; [6]) was 98% and 92%, the “Population Pyknosed Nuclei (%)” value (Fibroblast; [6]) was 19% and 20% and the “Population Tubulin-Different-Phenotype (%)” value (Fibroblast; [6]) was 61% and 69%. For the same compound, the “Total Cell Count” value (Fibroblast; [6]) was 129 and 145, the “Population Apoptotic (%)” value (HEK-293T; [1]) was 43% and 40% and the “Population Fragmented Nuclei (%)” value (HEK-293T; [1]) was 8% and 7%. The “Population Healthy Nuclei (%)” value (HEK-293T; [1]) was 78%, the “Population Hoechst High Intensity Objects (%)” value (HEK-293T; [1]) was 9% and 7% and the “Population Membrane Permeable-Phenotype (%)” value (HEK-293T; [1]) was 0%. For the same compound, the “Population Mitochondria Different-Phenotype (%)” value (HEK-293T; [1]) was 37% and 64%, the “Population Mitotic Cells (%)” value (HEK-293T; [1]) was 56% and 59% and the “Population Normal (%)” value (HEK-293T; [1]) was 90% and 92%. For the same compound, the “Population Pyknosed Nuclei (%)” value (HEK-293T; [1]) was 12% and 14%, the “Population Tubulin-Different-Phenotype (%)” value (HEK-293T; [1]) was 28% and 29% and the “Total Cell Count” value (HEK-293T; [1]) was 411 and 338. For the same compound, the “Population Apoptotic (%)” value (HEK-293T; [2]) was 38% and 65%, the “Population Fragmented Nuclei (%)” value (HEK-293T; [2]) was 7% and 6% and the “Population Healthy Nuclei (%)” value (HEK-293T; [2]) was 80% and 69%. The “Population Hoechst High Intensity Objects (%)” value (HEK-293T; [2]) was 7% and 16%, the “Population Membrane Permeable-Phenotype (%)” value (HEK-293T; [2]) was 0% and the “Population Mitochondria Different-Phenotype (%)” value (HEK-293T; [2]) was 47% and 71%. The “Population Mitotic Cells (%)” value (HEK-293T; [2]) was 61% and 34%, the “Population Normal (%)” value (HEK-293T; [2]) was 92% and 83% and the “Population Pyknosed Nuclei (%)” value (HEK-293T; [2]) was 12% and 23%. For the same compound, the “Population Tubulin-Different-Phenotype (%)” value (HEK-293T; [2]) was 48% and 41%, the “Total Cell Count” value (HEK-293T; [2]) was 404 and 291 and the “Population Apoptotic (%)” value (HEK-293T; [3]) was 29% and 43%. For the same compound, the “Population Fragmented Nuclei (%)” value (HEK-293T; [3]) was 8% and 7%, the “Population Healthy Nuclei (%)” value (HEK-293T; [3]) was 80% and 84% and the “Population Hoechst High Intensity Objects (%)” value (HEK-293T; [3]) was 5%. For the same compound, the “Population Membrane Permeable-Phenotype (%)” value (HEK-293T; [3]) was 1% and 0%, the “Population Mitochondria Different-Phenotype (%)” value (HEK-293T; [3]) was 19% and 44% and the “Population Mitotic Cells (%)” value (HEK-293T; [3]) was 70% and 56%. For the same compound, the “Population Normal (%)” value (HEK-293T; [3]) was 94%, the “Population Pyknosed Nuclei (%)” value (HEK-293T; [3]) was 11% and 7% and the “Population Tubulin-Different-Phenotype (%)” value (HEK-293T; [3]) was 18% and 22%. The “Total Cell Count” value (HEK-293T; [3]) was 510 and 403.
